For test [1], the target named is T1, Melatonin receptor type 1A (Homo sapiens, UniProt P48039). The test can be described thus: Displacement of 2-[125I]iodomelatonin from human MT1 receptor expressed in CHO cells. The format is cell-based.
Test [2] addresses T2, Melatonin receptor type 1B (Homo sapiens, UniProt P49286).
T2 sequence (P49286 whole entry): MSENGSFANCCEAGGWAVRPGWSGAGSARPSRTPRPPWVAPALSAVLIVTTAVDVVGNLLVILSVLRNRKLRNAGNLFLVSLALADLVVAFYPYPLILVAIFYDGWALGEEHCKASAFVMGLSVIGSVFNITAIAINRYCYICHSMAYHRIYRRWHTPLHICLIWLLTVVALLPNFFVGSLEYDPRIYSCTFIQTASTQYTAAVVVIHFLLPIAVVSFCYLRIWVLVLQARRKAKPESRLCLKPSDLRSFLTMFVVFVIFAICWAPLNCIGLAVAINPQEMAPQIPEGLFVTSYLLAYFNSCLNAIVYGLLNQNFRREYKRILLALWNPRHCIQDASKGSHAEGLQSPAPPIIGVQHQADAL
The test can be described thus: Displacement of 2-[125I]iodomelatonin from human MT2 receptor expressed in CHO cells. The format is cell-based.

For test [3], the target named is T3, Melatonin receptor type 1B (Homo sapiens) (UniProt P49286).
T3 sequence (whole entry): T2 sequence (P49286 whole entry)
The test is described as follows: Antagonist activity at human MT2 receptor expressed in CHO cells assessed as inhibition of forskolin-stimulated cAMP formation. The format is functional, cell-based. A digest of the protocol:
(§1)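 In stable human MT1- or MT2-CHO cells replated in 24-well plates, cells were given 20 min at 37 °C in serum-free medium with 30 µM rolipram and 100 µM forskolin, plus a test compound concentration series within 10-14 to 10^-4 M. Rolipram alone gave basal and rolipram plus forskolin gave maximal accumulation. cAMP was read by EIA kit.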
(cAMP levels reflect the balance of adenylyl cyclase and phosphodiesterase activity.)

The species named for test [4] is Homo sapiens. The test can be described thus: Selectivity ratio of Ki for human MT1 receptor to Ki for human MT2 receptor. A digest of the protocol:
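Whole-cell competition binding used lifted human MT1- or MT2-CHO cells with 80-100 pM 2-[125I]iodomelatonin and test compound (1 pM to 1 µM), 1 h at 25 °C, stopped with cold 50 mM Tris-HCl pH 7.4. Ki came from IC50 by Cheng-Prusoff, mean of three determinations. The ratio is Ki MT1 / Ki MT2.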

The target in test [5] is T1, Melatonin receptor type 1A. The test can be described thus: Activity at high-affinity binding site of human MT1 receptor expressed in CHO cells assessed as decrease in potency of melatonin to inhibit forskolin-induced cAMP accumulation at 10 to 100 nM.
In test [6] the target is T3, Melatonin receptor type 1B (Homo sapiens). The test can be described thus: Activity at human MT2 receptor expressed in CHO cells assessed as increase in potency of melatonin to inhibit forskolin-induced cAMP accumulation at 100 nM. It is filed as functional, cell-based.
The target is the same in test [7]. The test is described as follows: Activity at human MT2 receptor expressed in CHO cells assessed as increase in potency of melatonin to inhibit forskolin-induced cAMP accumulation at 10 nM. It is filed as functional, cell-based.
The target of test [8] is T1, Melatonin receptor type 1A. The test is described as follows: Activity at low-affinity binding site of human MT1 receptor expressed in CHO cells assessed as increase in potency of melatonin to inhibit forskolin-induced cAMP accumulation at 10 to 100 nM. It is filed as functional, cell-based.
The target in test [9] is T1, Melatonin receptor type 1A. The test is described as follows: Antagonist activity at human MT1 receptor expressed in CHO cells assessed as inhibition of forskolin-stimulated cAMP formation. It is filed as functional, cell-based. A digest of the protocol:
as §1

Test [10] addresses T3, Melatonin receptor type 1B (Homo sapiens). The test is described as follows: Activity at human MT2 receptor expressed in CHO cells assessed as inhibition of forskolin-stimulated cAMP formation at >10 nM. It is filed as functional, cell-based. A digest of the protocol:
as §1

Structures are written as SMILES. The source made the active and inactive calls. No cut-off for these calls is given here.

T1 sequence (P48039 whole entry): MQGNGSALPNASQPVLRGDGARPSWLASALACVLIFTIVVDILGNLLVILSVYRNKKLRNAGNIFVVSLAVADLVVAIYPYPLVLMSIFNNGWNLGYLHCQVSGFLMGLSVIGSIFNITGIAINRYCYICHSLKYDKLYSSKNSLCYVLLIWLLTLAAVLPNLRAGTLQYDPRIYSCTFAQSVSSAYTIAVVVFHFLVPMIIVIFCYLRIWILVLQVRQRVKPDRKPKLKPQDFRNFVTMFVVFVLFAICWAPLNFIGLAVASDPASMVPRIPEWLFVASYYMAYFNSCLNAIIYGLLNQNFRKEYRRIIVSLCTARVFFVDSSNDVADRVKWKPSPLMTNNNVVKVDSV

Take `COc1ccc2[nH]c(CN3CCc4cc(Br)ccc43)c(CCNC(C)=O)c2c1`: the Ki in test [1] (read-out: Ki) was 85 nM; in test [2] (read-out: Ki), 30 nM.

For `COc1ccc2[nH]c(CN3CCc4ccccc43)c(CCNC(C)=O)c2c1`, the Ki in test [1] (read-out: Ki) was 101 nM; in test [1] (read-out: pKi (converted)), 115 nM; in test [2] (read-out: Ki), 1.1 nM; in test [2] (read-out: pKi (converted)), 1.17 nM. Besides, the result in test [3], in [5], in [6], in test [7], in test [8] and in [9] was Active. Also, the Ratio Ki in test [4] was determined as 91.

In the case of `CCC(=O)NC1Cc2ccccc2C(c2ccccc2)C1` (stereo not drawn), the Ki in test [1] (read-out: Ki) was 59 nM; in test [2] (read-out: Ki), 0.46 nM.

For the molecule `COc1ccc2c(c1)CCN2Cc1[nH]c2ccc(OC)cc2c1CCNC(C)=O`, the Ki in test [1] (read-out: Ki) amounted to 5.8 nM; in test [2] (read-out: Ki), 7.1 nM.

As for `CCCC(=O)NCCc1c(CN2c3ccccc3CC2C)[nH]c2ccc(OC)cc12` (stereo not drawn), the results for the Ki in test [1] (read-out: Ki) and in test [2] (read-out: Ki) were 41 nM and 8 nM, respectively. The Ratio Ki in test [4] came to 5.

`COc1cccc(C(CCNC(C)=O)c2ccc3ccccc3c2)c1` (stereo not drawn): the Ki amounted to 132 nM in [1] (read-out: Ki) and 0.11 nM in test [2] (read-out: Ki).

Consider `COc1ccc2[nH]c(CN3CCc4cc(C)ccc43)c(CCNC(C)=O)c2c1`, for which the Ki in [1] (read-out: Ki) was 41 nM; in [2] (read-out: Ki) it was 15 nM.

With `COc1ccc2[nH]c(CN3CCc4ccc(N)cc43)c(CCNC(C)=O)c2c1`, the Ki is 108 nM in test [1] (read-out: Ki) and 118 nM in [2] (read-out: Ki).

As to `COc1ccc2c(c1)c(CCNC(C)=O)c1n2CC2Cc3ccccc3N2C1` (stereo not drawn), the results for the Ki in test [1] (read-out: pKi (converted)) and in test [2] (read-out: pKi (converted)) were 302 nM and 60.3 nM, respectively.

Turning to `COc1ccc2c(c1)[C@@H](CCNC(=O)C1CCC1)C[C@@H](c1ccccc1)C2`, the results for the Ki in test [1] (read-out: Ki) and in test [2] (read-out: Ki) were 797 nM and 0.9 nM, respectively.

Consider `COc1ccc2[nH]c(CN3c4ccccc4CC3C)c(CCNC(C)=O)c2c1` (stereo not drawn), for which the Ki in test [1] (read-out: Ki) worked out at 148 nM; in [2] (read-out: Ki) it was 14 nM. The Ratio Ki in [4] stood at 11.

For the molecule `COc1ccc2[nH]c(CN3CCCC3)c(CCNC(C)=O)c2c1`, the Ki amounted to 121 nM in test [1] (read-out: Ki) and 25 nM in [2] (read-out: Ki).

With `CCC(=O)NCC1Cc2ccccc2Cc2ccc(OC)cc21` (stereo not drawn), the Ki in test [1] (read-out: Ki) was 1.4 nM; in test [2] (read-out: Ki) it was 0.16 nM.

As to `CCC(=O)NCCc1c(CN2CCc3ccccc32)[nH]c2ccc(OC)cc12`, the Ki in [1] (read-out: Ki) turned out to be 38 nM; in [2] (read-out: Ki), 14.5 nM.

As to `COc1ccc2[nH]c(CN3CCc4ccccc43)c(CCNC(=O)C3CCC3)c2c1`, the Ki in test [1] (read-out: Ki) is 1400 nM; in [2] (read-out: Ki), 148 nM; in test [2] (read-out: pKi (converted)), 0.001 nM. Further, the result in [10] and in [9] was Active.

For the molecule `COc1cccc(/C(=C/CNC(C)=O)c2ccccc2)c1`, the figures for the Ki in [1] (read-out: Ki) and in [2] (read-out: Ki) were 230 nM and 2.5 nM, respectively.

Consider `COc1ccc2c(c1)CC1Cn3c(c(CCNC(C)=O)c4cc(OC)ccc43)CN21` (stereo not drawn), for which the Ki in [1] (read-out: pKi (converted)) is 1780 nM.

Regarding `CCC(=O)NCc1cc2c(OC)cccc2n1Cc1ccc(Cl)cc1`, the Ki in [2] (read-out: Ki) was found to be 9 nM.

Take `COc1ccc2[nH]c(CN3CCc4ccc([N+](=O)[O-])cc43)c(CCNC(C)=O)c2c1`: the Ki in [1] (read-out: Ki) was 302 nM; in test [1] (read-out: pKi (converted)), 309 nM; in test [2] (read-out: Ki), 26.5 nM.

Turning to `COc1cccc(Cc2oc3ccc(OC)cc3c2CCNC(C)=O)c1`, the Ki in [1] (read-out: Ki) is 27 nM; in test [2] (read-out: Ki), 0.25 nM.
